Laboratory results: ChEMBL document CHEMBL3425409, “General role of the amino and methylsulfamoyl groups in selective cyclooxygenase(COX)-1 inhibition by 1,4-diaryl-1,2,3-triazoles and validation of a predictive pharmacometric PLS model” (Eur J Med Chem, 2015)
The source made the active and inactive calls. The rule behind the calls is not given here.

Tests used:
[1] = target: T1, Prostaglandin G/H synthase 1 (Ovis aries) (UniProt P05979); experiment: Inhibition of ovine COX-1 assessed as inhibition of PGH2 production using arachidonic acid as substrate at 50 uM by TMPD oxidation based colorimetric assay
T1 sequence (whole entry): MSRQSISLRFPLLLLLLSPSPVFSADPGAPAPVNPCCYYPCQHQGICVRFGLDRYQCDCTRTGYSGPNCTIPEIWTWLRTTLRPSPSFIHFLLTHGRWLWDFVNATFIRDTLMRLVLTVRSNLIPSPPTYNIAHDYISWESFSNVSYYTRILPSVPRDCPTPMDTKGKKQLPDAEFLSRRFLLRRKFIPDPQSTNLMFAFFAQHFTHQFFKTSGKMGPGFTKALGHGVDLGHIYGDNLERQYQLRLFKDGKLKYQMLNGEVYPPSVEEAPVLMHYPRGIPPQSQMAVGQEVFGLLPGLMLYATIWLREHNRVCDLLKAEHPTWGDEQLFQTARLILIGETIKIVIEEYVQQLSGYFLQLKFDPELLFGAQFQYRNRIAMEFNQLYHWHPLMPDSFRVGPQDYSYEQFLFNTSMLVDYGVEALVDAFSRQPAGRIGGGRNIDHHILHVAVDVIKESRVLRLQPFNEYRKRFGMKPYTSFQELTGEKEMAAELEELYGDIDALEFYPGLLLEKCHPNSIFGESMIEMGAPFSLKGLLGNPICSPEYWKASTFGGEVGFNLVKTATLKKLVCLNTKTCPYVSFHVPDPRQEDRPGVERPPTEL
Summary of the method: (§1)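 Ovine COX-1 and COX-2 tested with a commercial colorimetric COX inhibitor screening kit, run per the manufacturer's protocol. The kit reads the enzyme's peroxidase activity. Compounds screened as percent inhibition at a single 50 µM concentration.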

[2] = target: T2, Prostaglandin G/H synthase 2 (Ovis aries) (UniProt P79208); experiment: Inhibition of ovine COX-2 assessed as inhibition of PGH2 production using arachidonic acid as substrate at 50 uM by TMPD oxidation based colorimetric assay; summary of the method: as §1
T2 sequence (whole entry): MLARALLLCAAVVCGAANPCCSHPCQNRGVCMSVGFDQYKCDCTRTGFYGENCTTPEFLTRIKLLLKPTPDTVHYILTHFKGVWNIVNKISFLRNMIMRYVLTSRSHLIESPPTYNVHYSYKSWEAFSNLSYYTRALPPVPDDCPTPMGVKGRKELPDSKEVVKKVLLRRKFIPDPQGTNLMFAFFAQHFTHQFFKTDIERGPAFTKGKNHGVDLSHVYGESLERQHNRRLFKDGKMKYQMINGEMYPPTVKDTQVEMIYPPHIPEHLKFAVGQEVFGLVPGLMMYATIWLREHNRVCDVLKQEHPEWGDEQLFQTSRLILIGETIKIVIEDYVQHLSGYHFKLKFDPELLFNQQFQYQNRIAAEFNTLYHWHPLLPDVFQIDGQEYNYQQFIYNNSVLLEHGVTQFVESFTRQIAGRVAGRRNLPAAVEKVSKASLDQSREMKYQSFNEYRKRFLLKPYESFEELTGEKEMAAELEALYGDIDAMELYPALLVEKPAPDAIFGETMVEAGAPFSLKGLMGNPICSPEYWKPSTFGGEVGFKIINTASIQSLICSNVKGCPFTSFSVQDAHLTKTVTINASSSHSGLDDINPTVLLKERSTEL

[3] = target: T3, Prostaglandin G/H synthase 2 (Ovis aries, UniProt P79208); experiment: Inhibition of ovine COX-2 assessed as inhibition of PGH2 production using arachidonic acid as substrate by TMPD oxidation based colorimetric assay
T3 sequence (P79208 whole entry): T2 sequence (whole entry)

MCF7 = experiment: Antiproliferative activity against human MCF7 cells assessed as cell growth inhibition after 48 hrs by MTT assay; type: cell-based; settings: mcf7, 48 h
Summary of the method: (§2)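 MTT read-out of growth after 48 h. After the drug incubation, MTT was added at 0.5 mg/mL for 3 h at 37 °C. Supernatant was removed, formazan dissolved in DMSO, and absorbance read.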

SK-OV-3 = experiment: Antiproliferative activity against human SKOV3 cells assessed as cell growth inhibition after 48 hrs by MTT assay; type: cell-based; settings: sk-ov-3, 48 h; summary of the method: as §2
[4] = target: T4, Prostaglandin G/H synthase 2 (Homo sapiens, UniProt P35354); experiment: Inhibition of LPS-induced COX2 in human whole blood assessed as reduction in […] levels by radioimmunoassay
T4 sequence (P35354 whole entry): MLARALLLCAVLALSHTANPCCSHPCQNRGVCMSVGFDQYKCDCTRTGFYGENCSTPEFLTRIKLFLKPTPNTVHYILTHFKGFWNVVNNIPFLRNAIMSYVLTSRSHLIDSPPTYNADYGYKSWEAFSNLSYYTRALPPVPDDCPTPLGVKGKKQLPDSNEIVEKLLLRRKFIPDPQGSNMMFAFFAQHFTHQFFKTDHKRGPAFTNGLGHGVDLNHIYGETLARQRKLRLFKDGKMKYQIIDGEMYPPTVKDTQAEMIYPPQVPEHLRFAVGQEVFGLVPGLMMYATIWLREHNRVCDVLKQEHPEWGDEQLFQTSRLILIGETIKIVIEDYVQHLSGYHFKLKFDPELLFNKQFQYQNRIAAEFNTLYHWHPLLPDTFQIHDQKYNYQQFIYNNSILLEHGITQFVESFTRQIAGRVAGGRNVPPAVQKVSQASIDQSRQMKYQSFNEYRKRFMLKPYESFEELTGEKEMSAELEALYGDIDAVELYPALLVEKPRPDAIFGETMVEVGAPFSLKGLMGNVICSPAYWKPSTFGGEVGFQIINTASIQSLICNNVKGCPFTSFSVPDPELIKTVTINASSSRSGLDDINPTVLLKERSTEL

Row | Compound | inhibition [1] | inhibition [2] | other results
1 | Cc1c(-c2ccccc2)nnn1-c1ccc(S(C)(=O)=O)cc1 | 21% | 20% | –
2 | Cc1c(-c2ccccc2)nnn1-c1ccc([N+](=O)[O-])cc1 | inactive | inactive | –
3 | COc1ccc(-c2noc(CC(=O)O)c2-c2ccc(OC)cc2)cc1 [MOFEZOLAC] | – | – | IC50 [3]: 440 nM
4 | Cc1c(-c2ccccc2)nnn1-c1ccc(F)cc1 | inactive | inactive | –
5 | Cc1c(-c2ccccc2)nnn1-c1ccc(O)cc1 | inactive | 26% | –
6 | COc1ccc(-n2nc(C(F)(F)F)cc2-c2ccco2)cc1 | – | 28% | –
7 | Cc1onc(-c2ccc(Cl)o2)c1-c1ccccc1 | 89% | – | IC50 [4]: > 100000 nM
8 | Clc1ccc(-c2noc(CBr)c2-c2ccccc2)o1 | 37% | – | –
9 | COC(=O)Cc1onc(-c2ccc(Cl)o2)c1-c1ccccc1 | 7% | – | –
10 | N#CCc1onc(-c2ccc(Cl)o2)c1-c1ccccc1 | 11% | – | –

Continued, in another order:

Row | inhibition [1] | inhibition [2] | Compound | other results
11 | inactive | inactive | Cc1c(-c2ccccc2)nnn1-c1ccc(Cl)cc1 | –
12 | 26% | 35% | COc1ccc(-n2nnc(-c3ccccc3)c2C)cc1 | –
13 | 20% | inactive | COc1ccc(-n2nnc(-c3ccc(S(C)(=O)=O)cc3)c2C)cc1 | –
14 | 45% | inactive | COc1ccc(-n2nnc(-c3ccc(Cl)o3)c2C)cc1 | –
15 | inactive | inactive | COc1ccc(-c2nnn(-c3ccc(SC)cc3)c2C)cc1 | –
16 | 25% | inactive | COc1ccc(-c2nnn(-c3ccc(OC)cc3)c2C)cc1 | –
17 | inactive | 14% | CSc1ccc(-n2nnc(-c3ccccc3)c2C)cc1 | –
18 | 55% | inactive | COc1ccc(-c2nnn(-c3ccc(S(C)(=O)=O)cc3)c2C)cc1 | –
19 | 56% | inactive | Cc1c(-c2ccccc2)nnn1-c1ccc(N)cc1 | Activity (MCF7): Non-toxic; Activity (SK-OV-3): Non-toxic
20 | inactive | inactive | COc1ccc(-n2nnc(-c3ccco3)c2C)cc1 | –
21 | 20% | inactive | COc1ccc(-n2nnc(-c3ccc([N+](=O)[O-])cc3)c2C)cc1 | –
22 | inactive | 40% | Cc1c(-c2ccco2)nnn1-c1ccc([N+](=O)[O-])cc1 | –
23 | inactive | inactive | COc1ccc(-n2nnc(-c3ccc(SC)cc3)c2C)cc1 | –
24 | 100% | inactive | COc1ccc(-n2nnc(-c3ccc(N)cc3)c2C)cc1 | Activity (MCF7): Non-toxic; Activity (SK-OV-3): Non-toxic
